Results as given in ChEMBL document CHEMBL4004783, “Penicisulfuranols A-F, Alkaloids from the Mangrove Endophytic Fungus Penicillium janthinellum HDN13-309” (J Nat Prod, 2017).
Counter-ions that a name gives are not always drawn.

Columns and labels:
HL-60 = assay: Cytotoxicity against human HL60 cells assessed as reduction in cell viability by MTT assay; type: functional, cell-based
Summary of the method: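 HL-60 human promyelocytic leukemia cells; viability read by MTT method; IC50 values reported.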

HeLa = assay: Cytotoxicity against human HeLa cells assessed as reduction in cell viability by SRB assay; type: functional, cell-based
Summary of the method: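 HeLa human cervical carcinoma cells; cell growth read by sulforhodamine B (SRB) method; IC50 values reported.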

Structure (SMILES) | IC50 (HL-60) [nM] | IC50 (HeLa) [nM]
COc1ccc2c(c1OC)O[C@]13C(=O)N4O[C@H]5[C@H](O)C=C[C@@H](O)[C@@]5(O)C[C@@]4(SS[C@H]21)C(=O)N3C | 1600 | 3900
COc1ccc2c(c1OC)O[C@]13C(=O)N4O[C@H]5[C@H](O)C=C[C@@H](O)[C@@]5(O)C[C@@]4(SSS[C@H]21)C(=O)N3C | 1200 | 300
COc1ccc2c(c1OC)O[C@]1(C(=O)N3O[C@H]4[C@H](O)C=C[C@@H](Cl)[C@@]4(O)C[C@@]3(SC)C(=O)N1C)[C@@H]2SC | > 30000 | > 30000
COc1ccc2c(c1OC)O[C@]1(C(=O)N3O[C@H]4[C@H](O)C=C[C@@H](O)[C@@]4(O)C[C@@]3(SC)C(=O)N1C)[C@@H]2SC | > 30000 | > 30000
COc1cccc2c1O[C@]1(C(=O)N3O[C@H]4[C@H](O)C=C[C@@H](O)[C@@]4(O)C[C@@]3(SC)C(=O)N1C)[C@@H]2SC | > 30000 | > 30000
COc1ccc2c(c1OC)O[C@]13C(=O)N4O[C@H]5[C@H](O)C=C[C@@H](Cl)[C@@]5(O)C[C@@]4(SS[C@H]21)C(=O)N3C | 100 | 500
COc1cccc2c1C(=O)c1c(O)c3c(c(O)c1C2=O)C[C@@](O)(C(=O)CO)C[C@@H]3O[C@H]1C[C@H](N)[C@H](O)[C@H](C)O1 [DOXORUBICIN HYDROCHLORIDE] |  | 500
